# Measured values from ChEMBL document CHEMBL5154824, “Design and synthesis of multifunctional microtubule targeting agents endowed with dual pro-apoptotic and anti-autophagic efficacy” (Eur J Med Chem, 2022).
# Active and inactive are the calls of the source. No cut-off for these calls is given here.
# How the values were obtained:
# Emu-TCL1 = assay: Induction of apoptosis in mouse Emu-TCL1 cells model of CLL assessed as mitochondrial membrane depolarization at 10 uM after 48 hrs by TMRM dye based flow cytometric analysis; type: functional, cell-based
# In short: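 Splenocytes from Eμ-TCL1 leukaemic mice were treated with 10 μM or DMSO vehicle for 48 h, then TMRM-loaded. Flow cytometry gave the percentage of TMRM-low cells as mean ± SD (n = 3).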
# NIH3T3 = assay: Cytotoxicity against mouse NIH3T3 cells assessed as inhibition of cell growth measured after 24 hrs by neutral red uptake assay; type: functional, cell-based; settings: NIH3T3, 24 h
# In short: (§1)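 Neutral red uptake viability test. NIH3T3 fibroblasts or primary human oral epithelial cells were exposed to compound at 0.1 to 120 μM. EC50 was derived, with SD below 5%.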
# [1] = Induction of Pro-apoptosis in human HL-60 cells assessed as increase in apoptotic cells at 10 uM after 48 hrs by Annexin-V/PI-staining based flow cytometry; type: functional
# HL-60 [2] = assay: Induction of autophagy in human HL-60 cells assessed as increase in LC3-II protein level at 10 uM in presence of chloroquine […] by Immunoblotting analysis; type: functional, cell-based
# HL-60 [3] = assay: Induction of autophagy in human HL-60 cells assessed as increase in LC3-II protein level at 10 uM measured up to 1 hr by Immunoblotting analysis; type: functional, cell-based
# HL-60 [4] = assay: Induction of autophagy in human HL-60 cells assessed as increase in p62 protein level at 10 uM […] by Immunoblotting analysis; type: functional, cell-based
# [5] = target: Nuclear factor NF-kappa-B complex (Homo sapiens) (UniProt Q00653+P19838+Q04206); assay: Inhibition of NF-kappaB phosphorylation in human HL-60 cells at 10 uM measured after 2 hrs by Immunoblotting analysis; type: cell-based
# In short: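 HL-60 cells were treated at 10 μM or with DMSO vehicle for 2 h. Phospho-NF-κB and phospho-Erk1/2 were immunoblotted and quantified by densitometry relative to β-tubulin. Data are mean ± SD (n = 2), analysed by one-way ANOVA.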
# OE19 = assay: Cytotoxicity against human OE19 cells assessed as inhibition of cell growth measured after 72 hrs by MTT assay; type: functional, cell-based; settings: OE19, 72 h
# In short: (§2)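 Oesophageal adenocarcinoma lines were exposed to at least 8 increasing concentrations for 72 h. Viability was measured by MTT. IC50 is the mean ± SD of at least three independent experiments.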
# SCC-4 [6] = assay: Induction of autophagy in human SCC-4 cells assessed as increase in LC3-II to LC3-I ratio at 10 uM incubated for 30 mins in presence of EBSS followed by compound addition and measured after 3 hrs by Western blot analysis; type: functional, cell-based
# In short: (§3)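 SCC4 cells were pre-incubated with or without EBSS for 30 min, then given 10 μM compound, with 10 μM chloroquine as reference, for 3 h. LC3-I/II was assessed by Western blot with GAPDH loading control. The LC3-II/LC3-I ratio came from densitometry, as mean ± SEM of four experiments, with an unpaired one-tailed t-test.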
# OE33 = assay: Cytotoxicity against human OE33 cells assessed as inhibition of cell growth measured after 72 hrs by MTT assay; type: functional, cell-based; settings: OE33, 72 h; in short: as §2
# SCC-4 [7] = assay: Induction of autophagy in human SCC-4 cells assessed as increase in LC3-II to LC3-I ratio at 10 uM in absence of EBSS measured after 3 hrs by Western blot analysis; type: functional, cell-based; in short: as §3
# KYSE-520 cell line [8] = assay: Cytotoxicity against human KYSE520 cells assessed as inhibition of cell growth measured after 72 hrs by alamar blue viability assay; type: functional, cell-based; settings: KYSE-520, 72 h
# In short: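 KYSE-520 oesophageal cells were exposed to at least 8 increasing concentrations for 48 h or 72 h. Viability was read out to give IC50, as the mean ± SD of at least three independent experiments.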
# [9] = Cytotoxicity against human SKGT4 cells assessed as inhibition of cell growth measured after 72 hrs by MTT assay; type: functional, cell-based; settings: SKGT4, 72 h; in short: as §2
# KYSE-520 cell line [10] = assay: Induction of apoptosis in human KYSE520 cells assessed as increase in apoptotic cells at 3 to 10 uM after 72 hrs by Annexin V-FITC/PI staining based flow cytometry method; type: functional, cell-based; settings: dose 3-10 µM
# In short: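 KYSE-520 cells were treated at 3 and 10 μM for 72 h, then analysed by flow cytometry after Annexin V/PI dual staining.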
# SCC-4 [11] = assay: Cytotoxicity against human SCC-4 cells assessed as reduction in cell viability measured after 48 hrs by alamar blue viability assay; type: functional, cell-based; settings: SCC-4, 48 h
# In short: (§4)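 Oral squamous carcinoma cells were exposed for 48 h to at least 8 increasing concentrations. Viability was read by AlamarBlue. IC50 is the concentration that halves viability, taken as the mean ± SD of at least three independent experiments.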
# SCC-4 [12] = assay: Induction of apoptosis in human SCC-4 cells assessed as increase in apoptotic cells at 2 uM after 48 hrs by Annexin V-FITC/PI staining based flow cytometry method; type: functional, cell-based
# In short: (§5)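 SCC4 cells were treated at 0.5 or 2 μM for 48 h, then stained with Annexin V/PI and analysed by flow cytometry. Data are mean ± SEM of three independent experiments, with an unpaired one-tailed t-test versus vehicle.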
# SCC-4 [13] = assay: Induction of apoptosis in human SCC-4 cells assessed as increase in apoptotic cells at 0.5 uM after 48 hrs by Annexin V-FITC/PI staining based flow cytometry method; type: functional, cell-based; in short: as §5
# [14] = Induction of Pro-apoptosis in human HL-60 cells assessed as increase in apoptotic cells at 10 uM after 24 hrs by TMRM dye based flow cytometric analysis; type: functional
# [15] = Induction of Pro-apoptosis in human HL-60 cells assessed as increase in apoptotic cells at 25 uM after 24 hrs by TMRM dye based flow cytometric analysis; type: functional
# [16] = Cytotoxicity against human TR146 cells assessed as reduction in cell viability measured after 48 hrs by alamar blue viability assay; type: functional, cell-based; settings: TR146, 48 h; in short: as §4
# Tubulin (Homo sapiens) = Tubulin (Homo sapiens) (UniProt P68371+Q9H4B7+P0DPH7+P68366+Q13509+Q71U36+P04350+Q3ZCM7+P07437+P68363+Q9BQE3+Q6PEY2+Q13885+Q9BVA1+Q9BUF5); assay: Binding affinity to microtubule polymerization (unknown origin) assessed as formation of microtubule at 27.5 uM measured for 2 hrs by plate reader method; type: protein-complex assay
# In short: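 25 μM tubulin in GAB buffer with compound at 27.5 μM or DMSO vehicle; podophyllotoxin 27.5 μM as destabiliser control. Polymerisation started by raising temperature from 4 to 37 °C at time 0; microtubule formation followed as absorbance increase over time.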
# A2780 [17] = assay: Cytotoxicity against human A2780AD cells assessed as inhibition of cell growth measured after 48 hrs by MTT assay; type: functional, cell-based; settings: A2780, 48 h
# In short: (§6)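 MTT assay. Cells were exposed for 48 h to increasing concentrations of compound. Ovarian A2780 was paired with its P-gp-overexpressing A2780AD counterpart, and HeLa with HeLa β3, which overexpresses the tubulin β3 isotype. IC50 is the mean ± SD of three independent experiments.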
# Ca9-22 = assay: Cytotoxicity against human Ca9-22 cells assessed as reduction in cell viability measured after 48 hrs by alamar blue viability assay; type: functional, cell-based; settings: Ca9-22, 48 h; in short: as §4
# [18] = Ratio of IC50 for cytotoxicity against human HeLa cells overexpressing tubulin beta3 assessed as inhibition of cell growth measured after 48 hrs to IC50 for cytotoxicity against human HeLa cells assessed as inhibition of cell growth measured after 48 hrs; type: functional
# In short: (§7)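 MTT assay: cells exposed to increasing compound concentrations for 48 h. Lines were A2780 and its P-gp-overexpressing A2780AD counterpart, and HeLa and HeLa β3 (tubulin β3-overexpressing). IC50 is the mean ± SD of three independent experiments. R/S is the IC50 in the resistant line divided by that in the parental line.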
# [19] = Ratio of IC50 for cytotoxicity against human […] assessed as inhibition of cell growth measured after 48 hrs to IC50 for cytotoxicity against human A2780 cells assessed as inhibition of cell growth measured after 48 hrs; type: functional; in short: as §7
# A2780 [20] = assay: Cytotoxicity against human A2780 cells assessed as inhibition of cell growth measured after 48 hrs by MTT assay; type: functional, cell-based; settings: A2780, 48 h; in short: as §6
# A549 = assay: Cytotoxicity against human A549 cells assessed as inhibition of cell growth measured after 48 hrs by MTT assay; type: functional, cell-based; settings: A549, 48 h
# [21] = Cytotoxicity against human Primary oral epithelial cells assessed as inhibition of cell growth measured after 24 hrs by neutral red uptake assay; type: toxicity, cell-based; in short: as §1
# HeLa [22] = assay: Cytotoxicity against human HeLa cells overexpressing tubulin beta3 assessed as inhibition of cell growth measured after 48 hrs by MTT assay; type: functional, cell-based; in short: as §6
# HeLa [23] = assay: Cytotoxicity against human HeLa cells assessed as inhibition of cell growth measured after 48 hrs by MTT assay; type: functional, cell-based; in short: as §6
# Chain of Nuclear factor NF-kappa-B complex (Homo sapiens) (P19838 whole entry, looked up): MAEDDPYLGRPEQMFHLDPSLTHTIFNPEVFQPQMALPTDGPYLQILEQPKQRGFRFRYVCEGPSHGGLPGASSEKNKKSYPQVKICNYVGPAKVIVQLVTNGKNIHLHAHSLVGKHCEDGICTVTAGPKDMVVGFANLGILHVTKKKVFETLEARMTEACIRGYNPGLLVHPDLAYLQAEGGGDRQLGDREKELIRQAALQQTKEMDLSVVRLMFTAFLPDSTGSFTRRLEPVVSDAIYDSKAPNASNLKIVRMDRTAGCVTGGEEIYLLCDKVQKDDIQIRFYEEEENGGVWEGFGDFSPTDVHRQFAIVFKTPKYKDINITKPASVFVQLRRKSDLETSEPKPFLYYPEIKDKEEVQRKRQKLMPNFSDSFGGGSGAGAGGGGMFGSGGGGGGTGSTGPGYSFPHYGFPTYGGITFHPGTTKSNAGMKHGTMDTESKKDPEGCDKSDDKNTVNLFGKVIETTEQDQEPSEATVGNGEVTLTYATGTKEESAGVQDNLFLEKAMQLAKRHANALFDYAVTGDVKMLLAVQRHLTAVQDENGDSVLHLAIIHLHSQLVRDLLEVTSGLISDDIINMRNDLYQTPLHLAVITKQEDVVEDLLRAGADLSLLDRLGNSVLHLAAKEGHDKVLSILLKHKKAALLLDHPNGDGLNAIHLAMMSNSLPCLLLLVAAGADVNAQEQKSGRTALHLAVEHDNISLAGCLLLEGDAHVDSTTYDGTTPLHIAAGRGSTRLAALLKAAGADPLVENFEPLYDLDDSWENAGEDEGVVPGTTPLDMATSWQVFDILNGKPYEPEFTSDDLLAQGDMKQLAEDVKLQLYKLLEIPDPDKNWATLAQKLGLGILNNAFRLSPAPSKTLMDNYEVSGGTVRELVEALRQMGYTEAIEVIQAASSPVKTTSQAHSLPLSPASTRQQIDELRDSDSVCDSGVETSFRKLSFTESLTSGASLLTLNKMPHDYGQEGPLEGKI
# Chain of Nuclear factor NF-kappa-B complex (Homo sapiens) (Q00653 whole entry, looked up): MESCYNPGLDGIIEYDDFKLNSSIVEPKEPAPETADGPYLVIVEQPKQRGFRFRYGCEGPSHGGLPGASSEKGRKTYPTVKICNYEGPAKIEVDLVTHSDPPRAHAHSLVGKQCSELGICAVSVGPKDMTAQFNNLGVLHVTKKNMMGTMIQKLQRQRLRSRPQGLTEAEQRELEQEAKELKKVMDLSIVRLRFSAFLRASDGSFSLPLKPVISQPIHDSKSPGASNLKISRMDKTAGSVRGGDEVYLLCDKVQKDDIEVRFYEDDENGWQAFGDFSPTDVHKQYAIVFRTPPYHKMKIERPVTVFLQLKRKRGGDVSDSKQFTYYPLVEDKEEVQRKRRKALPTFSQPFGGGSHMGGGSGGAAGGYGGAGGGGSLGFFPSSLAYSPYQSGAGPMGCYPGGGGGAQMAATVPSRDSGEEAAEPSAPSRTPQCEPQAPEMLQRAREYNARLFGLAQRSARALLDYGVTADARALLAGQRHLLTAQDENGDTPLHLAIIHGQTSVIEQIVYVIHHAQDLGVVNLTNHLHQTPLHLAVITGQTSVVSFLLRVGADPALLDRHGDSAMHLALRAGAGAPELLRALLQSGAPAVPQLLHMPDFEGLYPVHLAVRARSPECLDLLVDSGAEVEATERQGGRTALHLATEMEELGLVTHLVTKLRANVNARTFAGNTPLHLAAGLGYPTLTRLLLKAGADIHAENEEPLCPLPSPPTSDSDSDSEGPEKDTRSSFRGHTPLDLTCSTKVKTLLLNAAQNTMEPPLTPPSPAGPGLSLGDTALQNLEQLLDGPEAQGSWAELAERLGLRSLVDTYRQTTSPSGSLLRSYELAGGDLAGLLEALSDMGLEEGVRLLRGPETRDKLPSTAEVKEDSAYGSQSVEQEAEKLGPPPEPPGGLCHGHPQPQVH
# Chain of Nuclear factor NF-kappa-B complex (Homo sapiens) (Q04206 whole entry, looked up): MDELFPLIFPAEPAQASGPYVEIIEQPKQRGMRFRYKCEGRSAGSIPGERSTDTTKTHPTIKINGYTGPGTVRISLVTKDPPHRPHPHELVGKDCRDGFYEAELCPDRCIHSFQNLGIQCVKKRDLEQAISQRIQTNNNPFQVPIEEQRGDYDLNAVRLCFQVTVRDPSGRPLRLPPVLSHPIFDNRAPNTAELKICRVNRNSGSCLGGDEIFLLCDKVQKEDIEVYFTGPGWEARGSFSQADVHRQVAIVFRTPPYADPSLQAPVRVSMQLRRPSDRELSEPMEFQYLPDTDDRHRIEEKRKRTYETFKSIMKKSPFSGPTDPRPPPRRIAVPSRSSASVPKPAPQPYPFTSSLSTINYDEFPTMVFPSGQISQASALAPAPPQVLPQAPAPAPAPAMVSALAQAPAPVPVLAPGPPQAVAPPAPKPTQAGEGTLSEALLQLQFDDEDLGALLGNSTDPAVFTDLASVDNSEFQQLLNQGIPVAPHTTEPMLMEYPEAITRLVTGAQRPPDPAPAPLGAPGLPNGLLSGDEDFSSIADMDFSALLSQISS
smiles,measurement,setting,value
CC(=O)OC1=C(c2cccc3ccccc23)Oc2ccc(N3CCN(C)CC3)cc2-n2cccc21,Activity,Emu-TCL1,Active
same,EC50,NIH3T3,45000 nM
same,Activity,[1],<30%
O=C(OC1=C(c2cccc3ncccc23)Oc2cc3ccccc3cc2-n2cccc21)c1cccnc1,Activity,Emu-TCL1,Active
same,Activity,HL-60 [2],Active
same,EC50,NIH3T3,6000 nM
same,Activity,[1],>=70%
same,Activity,HL-60 [3],Active
same,Activity,HL-60 [4],Active
CC(C)(C)OC(=O)N1CCC(C(=O)OC2=C(c3cccc4ncccc34)Oc3cc4ccccc4cc3-n3cccc32)CC1,Activity,Emu-TCL1,Active
same,EC50,NIH3T3,6000 nM
same,Activity,[1],>=30%
CC(=O)OC1=C(c2cccc3ncccc23)Oc2cc3ccccc3cc2-n2cccc21,inhibition,[5],Active
same,IC50,OE19,730 nM
same,Activity,Emu-TCL1,Active
same,Activity,SCC-4 [6],Active
same,Activity,HL-60 [2],Active
same,IC50,OE33,320 nM
same,Activity,SCC-4 [7],Active
same,IC50,KYSE-520 cell line [8],138000 nM
same,IC50,[9],510 nM
same,Activity,KYSE-520 cell line [10],Active
same,Activity,[1],>=70%
same,Activity,HL-60 [3],Active
same,Activity,HL-60 [4],Active
CCN(CC)CCCC(C)Nc1ccnc2cc(Cl)ccc12 (stereo unspecified),Activity,SCC-4 [6],Active
same,Activity,SCC-4 [7],Active
CCN(CC)C(=O)OC1=C(c2cccc3ccccc23)Oc2ccc(N3CCN(C)CC3)cc2-n2cccc21,Activity,Emu-TCL1,Active
same,EC50,NIH3T3,5000 nM
same,Activity,[1],<30%
CC(=O)OC1=C(c2cccc3cccnc23)Oc2cc3ccccc3cc2-n2cccc21,Activity,SCC-4 [6],Active
same,IC50,SCC-4 [11],130 nM
same,Activity,SCC-4 [12],Active
same,Activity,SCC-4 [7],Active
same,Activity,SCC-4 [13],Active
same,Activity,[1],>=70%
CC(=O)OC1=C(c2cccc3ccccc23)Oc2cc3c(cc2-n2cccc21)OCCO3,Activity,[14],>=50%
same,EC50,NIH3T3,100 nM
same,Activity,[15],>=50%
CC(=O)OC1=C(c2cccc3ccccc23)Oc2cc3ccccc3cc2-n2cccc21,inhibition,[5],Active
same,Activity,Emu-TCL1,Active
same,Activity,[14],>=50%
same,Activity,HL-60 [2],Active
same,Activity,[1],>=70%
same,Activity,HL-60 [3],Active
same,Activity,HL-60 [4],Active
CCN(CC)CCCC(C)NC(=O)OC1=C(c2cccc3ncccc23)Oc2cc3ccccc3cc2-n2cccc21 (racemic),IC50,[16],1500 nM
same,Activity,Tubulin (Homo sapiens),Active
same,inhibition,[5],Active
same,IC50,A2780 [17],1210 nM
same,Activity,Emu-TCL1,Active
same,IC50,Ca9-22,2000 nM
same,Activity,SCC-4 [6],Active
same,IC50,SCC-4 [11],910 nM
same,Activity,HL-60 [2],Active
same,Activity,SCC-4 [12],Active
same,Ratio IC50,[18],0.72
same,Ratio IC50,[19],1.18
same,IC50,OE33,1380 nM
same,IC50,A2780 [20],1030 nM
same,Activity,SCC-4 [7],Active
same,IC50,KYSE-520 cell line [8],41900 nM
same,IC50,A549,1380 nM
same,EC50 at 24 h,[21],45000 nM
same,IC50,HeLa [22],661 nM
same,IC50,HeLa [23],921 nM
same,EC50,NIH3T3,6000 nM
same,Activity,KYSE-520 cell line [10],Active
same,Activity,SCC-4 [13],Active
same,Activity,[1],>=70%
same,Activity,HL-60 [3],Active
same,Activity,HL-60 [4],Active
CC(=O)OC1=C(c2cccc3ccccc23)Oc2ccc(C)cc2-n2cccc21,Activity,[14],<30%
same,EC50,NIH3T3,300 nM
same,Activity,[15],>=50%
CN(C)C(=O)OC1=C(c2cccc3ccccc23)Oc2ccc(Cl)cc2-n2cccc21,Activity,[14],>=50%
same,Activity,[15],>=50%
CC(=O)OC1=C(c2cccc3ccccc23)Oc2cc3c(cc2-n2cccc21)OCO3,Activity,[14],>=50%
same,EC50,NIH3T3,150 nM
same,Activity,[15],>=50%
COc1cc([C@@H]2c3cc4c(cc3[C@H](O)[C@H]3COC(=O)[C@H]23)OCO4)cc(OC)c1OC [PODOFILOX],Activity,Tubulin (Homo sapiens),Active
same,IC50,A2780 [17],20 nM
same,Ratio IC50,[18],0.82
same,Ratio IC50,[19],1.33
same,IC50,A2780 [20],15 nM
same,IC50,A549,12 nM
same,IC50,HeLa [22],14 nM
same,IC50,HeLa [23],17 nM
CN(C)C(=O)OC1=C(c2cccc3ccccc23)Oc2ccccc2-n2cccc21,IC50,Ca9-22,170 nM
same,IC50,SCC-4 [11],160 nM
same,Activity,[1],>=70%
